Measurements from ChEMBL document CHEMBL3098105, “7,7'-Diazaindirubin--a small molecule inhibitor of casein kinase 2 in vitro and in cells” (Bioorg Med Chem, 2014).

Experiments:
Type in all cases: functional, cell-based
MCF7 = experiment: Antiproliferative activity against human MCF7 cells after 3 days by SRB assay; conditions: MCF7, 72 h
How it was run: (§1)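 Cells grown at 37 °C, 5% CO2, with 10% heat-inactivated FBS: LXFL529L in RPMI 1640, MCF7 and HT29 in DMEM. Seeded, allowed 24 h growth, then exposed to the drug at various concentrations for 3 days in serum medium. Fixed with TCA for 1 h at 4 °C, stained with 0.4% SRB, eluted in 10 mM Tris pH 10.5, read at 570 nm as % T/C. IC50 taken from dose–response curves of at least three independent experiments.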

HT-29 = experiment: Antiproliferative activity against human HT-29 cells after 3 days by SRB assay; conditions: HT-29, 72 h; how it was run: as §1
[1] = Antiproliferative activity against human LXFL 529L cells after 3 days by SRB assay; conditions: 72 h; how it was run: as §1

| Compound | IC50 (MCF7) [µM] | IC50 (HT-29) [µM] | IC50 [1] [µM] |
| --- | --- | --- | --- |
| O=C1Nc2ncccc2/C1=C1/Nc2ccccc2C1=O | 3 | > 10 | 2.9 |
| O=C1Nc2ccccc2/C1=C1/Nc2ccccc2C1=O [INDIRUBIN] | 4 |  | 9.9 |
| O=C1Nc2ncccc2/C1=C1\C(=O)Nc2ncccc21 | > 100 | > 100 | > 100 |
| O=C1/C(=C2\Nc3ncccc3C2=O)Nc2ncccc21 | > 100 | > 100 | > 100 |
| O=C1Nc2ccccc2/C1=C1/Nc2ncccc2C1=O | 5 | > 10 | 4.4 |
